# Measurements reported in ChEMBL document CHEMBL5346932, “Structure-activity relationships of actively FhuE transported rifabutin derivatives with potent activity against Acinetobacter baumannii” (Eur J Med Chem, 2023).
# Activity calls are given as the source filed them. The calls are words filed in the database; no cut-off is given here.
# Key:
# Assay type in all cases: functional
# [1] = test system: Acinetobacter baumannii; assay: Antibacterial activity against Acinetobacter baumannii HUMC1 cultured in RPMI 1640 medium supplemented with 10% FCS assessed as bacterial growth inhibition incubated for 20 hrs by CLSI based microbroth dilution method
# In short: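 CLSI broth microdilution in RPMI 1640 + 10% FCS in place of CAMHB. Compounds in 2-fold dilution series; inoculum 5×10^5 CFU/mL. Plates held static at 35 °C for 20 h. MIC read visually as the lowest concentration with no visible growth. […] is the reciprocal of this MIC.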
# [2] = test system: Acinetobacter baumannii; assay: Antibacterial activity against Acinetobacter baumannii HUMC1 harboring FhuE deletion mutant assessed as bacterial growth inhibition incubated for 20 hrs by CLSI based microbroth dilution method
# In short: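 Microbroth dilution per CLSI in RPMI 1640 + 10% FCS (in place of CAMHB). Compounds as 2-fold serial dilutions; inoculum 5×10^5 CFU/mL of previously described HUMC1-derived mutant strains. Incubated static at 35 °C for 20 h. MIC read visually as lowest concentration preventing visible growth.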
# [3] = test system: Staphylococcus aureus; assay: Antibacterial activity against Staphylococcus aureus USA300 UAMS-1625 assessed as bacterial growth inhibition incubated for 20 hrs by CLSI based microbroth dilution method
# In short: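 CLSI broth microdilution in CAMHB against S. aureus USA300 UAMS-1625. Compounds in 2-fold dilution series; inoculum 5×10^5 CFU/mL. Incubated without shaking at 35 °C for 20 h. MIC read visually as the lowest concentration preventing visible growth. Fold changes are relative to the rifabutin MIC.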
# [4] = Acinetobacter baumannii, HUMC1, 20 h, read-out: MIC
Compound,"MIC [1, 4] [µg/mL]",other results
CCCN1CCC2(CC1)N=C1C(=C3NC(=O)/C(C)=C\C=C\[C@H](C)[C@H](O)[C@@H](C)[C@@H](O)[C@@H](C)[C@H](OC(C)=O)[C@H](C)[C@@H](OC)/C=C/O[C@@]4(C)Oc5c(C)c(O)c(c1c5C4=O)C3=O)N2,0.004,MIC [2]: 0.5 µg/mL; Activity [3]: Active
CO[C@H]1/C=C/O[C@@]2(C)Oc3c(C)c(O)c4c(c3C2=O)C2=NC3(CCN(CC5CCCCC5)CC3)NC2=C(NC(=O)/C(C)=C\C=C\[C@H](C)[C@H](O)[C@@H](C)[C@@H](O)[C@@H](C)[C@H](OC(C)=O)[C@@H]1C)C4=O (stereo in doubt; form 1) [listing 1 of 2 here],,Activity [3]: Active
CO[C@H]1/C=C/O[C@@]2(C)Oc3c(C)c(O)c4c(c3C2=O)C2=NC3(CCN(C5CCCCC5C)CC3)NC2=C(NC(=O)/C(C)=C\C=C\[C@H](C)[C@H](O)[C@@H](C)[C@@H](O)[C@@H](C)[C@H](OC(C)=O)[C@@H]1C)C4=O (stereo partly specified),0.125,
CO[C@H]1/C=C/O[C@@]2(C)Oc3c(C)c(O)c4c(c3C2=O)C2=NC3(CCN(Cc5ccccc5)CC3)NC2=C(NC(=O)/C(C)=C\C=C\[C@H](C)[C@H](O)[C@@H](C)[C@@H](O)[C@@H](C)[C@H](OC(C)=O)[C@@H]1C)C4=O,0.125,Activity [3]: Active
CO[C@H]1/C=C/O[C@@]2(C)Oc3c(C)c(O)c4c(c3C2=O)C2=NC3(CCN(CCN5CCOCC5)CC3)NC2=C(NC(=O)/C(C)=C\C=C\[C@H](C)[C@H](O)[C@@H](C)[C@@H](O)[C@@H](C)[C@H](OC(C)=O)[C@@H]1C)C4=O,1,
CO[C@H]1/C=C/O[C@@]2(C)Oc3c(C)c(O)c4c(c3C2=O)C2=NC3(CC[N+](C)(C)CC3)NC2=C(NC(=O)/C(C)=C\C=C\[C@H](C)[C@H](O)[C@@H](C)[C@@H](O)[C@@H](C)[C@H](OC(C)=O)[C@@H]1C)C4=O.[I-],8,
CCOC(=O)N1CCC2(CC1)N=C1C(=C3NC(=O)/C(C)=C\C=C\[C@H](C)[C@H](O)[C@@H](C)[C@@H](O)[C@@H](C)[C@H](OC(C)=O)[C@H](C)[C@@H](OC)/C=C/O[C@@]4(C)Oc5c(C)c(O)c(c1c5C4=O)C3=O)N2,8,
CO[C@H]1/C=C/O[C@@]2(C)Oc3c(C)c(O)c4c(c3C2=O)C2=NC3(CCN(C(C)=O)CC3)NC2=C(NC(=O)/C(C)=C\C=C\[C@H](C)[C@H](O)[C@@H](C)[C@@H](O)[C@@H](C)[C@H](OC(C)=O)[C@@H]1C)C4=O,4,
CO[C@H]1/C=C/O[C@@]2(C)Oc3c(C)c(O)c4c(c3C2=O)C2=NC3(CCCCC3)NC2=C(NC(=O)/C(C)=C\C=C\[C@H](C)[C@H](O)[C@@H](C)[C@@H](O)[C@@H](C)[C@H](OC(C)=O)[C@@H]1C)C4=O,0.125,MIC [2]: 0.5 µg/mL
CO[C@H]1/C=C/O[C@@]2(C)Oc3c(C)c(O)c4c(c3C2=O)C2=NC3(CCN(C5CC5)CC3)NC2=C(NC(=O)/C(C)=C\C=C\[C@H](C)[C@H](O)[C@@H](C)[C@@H](O)[C@@H](C)[C@H](OC(C)=O)[C@@H]1C)C4=O (stereo in doubt; form 2),,MIC ([1]; 20 h): 0.001 µg/mL
CO[C@H]1/C=C/O[C@@]2(C)Oc3c(C)c(O)c4c(c3C2=O)C2=NC3(CCN(CC5CCCCC5)CC3)NC2=C(NC(=O)/C(C)=C\C=C\[C@H](C)[C@H](O)[C@@H](C)[C@@H](O)[C@@H](C)[C@H](OC(C)=O)[C@@H]1C)C4=O (stereo in doubt; form 1) [listing 2 of 2 here],0.06,

# Now from value to compound, other results behind:
"MIC [1, 4] [µg/mL]",Compound,other results
0.03,CO[C@H]1/C=C/O[C@@]2(C)Oc3c(C)c(O)c4c(c3C2=O)C2=NC3(CCN(C5CCCC(C)C5)CC3)NC2=C(NC(=O)/C(C)=C\C=C\[C@H](C)[C@H](O)[C@@H](C)[C@@H](O)[C@@H](C)[C@H](OC(C)=O)[C@@H]1C)C4=O (stereo partly specified),
0.016,COCCN1CCC2(CC1)N=C1C(=C3NC(=O)/C(C)=C\C=C\[C@H](C)[C@H](O)[C@@H](C)[C@@H](O)[C@@H](C)[C@H](OC(C)=O)[C@H](C)[C@@H](OC)/C=C/O[C@@]4(C)Oc5c(C)c(O)c(c1c5C4=O)C3=O)N2,
0.004,CCCCN1CCC2(CC1)N=C1C(=C3NC(=O)/C(C)=C\C=C\[C@H](C)[C@H](O)[C@@H](C)[C@@H](O)[C@@H](C)[C@H](OC(C)=O)[C@H](C)[C@@H](OC)/C=C/O[C@@]4(C)Oc5c(C)c(O)c(c1c5C4=O)C3=O)N2,Activity [3]: Active
0.016,CO[C@H]1/C=C/O[C@@]2(C)Oc3c(C)c(O)c4c(c3C2=O)C2=NC3(CCN([C@H]5CCCO5)CC3)NC2=C(NC(=O)/C(C)=C\C=C\[C@H](C)[C@H](O)[C@@H](C)[C@@H](O)[C@@H](C)[C@H](OC(C)=O)[C@@H]1C)C4=O,
0.004,C#CCCN1CCC2(CC1)N=C1C(=C3NC(=O)/C(C)=C\C=C\[C@H](C)[C@H](O)[C@@H](C)[C@@H](O)[C@@H](C)[C@H](OC(C)=O)[C@H](C)[C@@H](OC)/C=C/O[C@@]4(C)Oc5c(C)c(O)c(c1c5C4=O)C3=O)N2,
